The list is not random: actives were taken first. Their share in the collection is about 2.6%.
E-selectin induc – E-selectin induction on HUVECs | P16581 | HUVEC E-selectin immunofluorescence imaging; normalized: neutral wells 0, TNF-alpha wells 100 | activation, % at 7.58 µM | 260,000 tested, 0.37% active;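 active means mean E-selectin-positive cell signal at least 10% of the positive control, reached in at least 60% of replicates, without over 20% cell loss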
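System: HUVEC, human umbilical vein endothelial cells; quantity: 3,000 cells/well; buffer or medium: EGM-2 medium, gelatin-coated wells; dosing: single-point compound dose; detection: immunofluorescence imaging; evaluation: % PE-positive cells; benchmarks: TNF-alpha, DMSO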
RAD52 inh – blocks human RAD52 DNA annealing | recombinant RAD52 DNA annealing, FRET fluorescence | inhibition, % at 18.7 µM | 360,000 tested, 0.46% active | AID 651710;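 active means every replicate showing at least 50% inhibition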
RAD54 branch – RAD54 (human) branch migration inhibition; Q92698; RAD54 Holliday junction branch migration, FAM/BHQ fluorescence; inhibition, % at 10.4 µM; 360,000 tested, 0.14% active; AID 602329;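 active means mean normalized replicate activity at least 40 and at least half of replicates scoring 40 or more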;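 further: inhibitors cause a drop in the FAM fluorescence signal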
Target sequence (Q92698 whole entry, looked up): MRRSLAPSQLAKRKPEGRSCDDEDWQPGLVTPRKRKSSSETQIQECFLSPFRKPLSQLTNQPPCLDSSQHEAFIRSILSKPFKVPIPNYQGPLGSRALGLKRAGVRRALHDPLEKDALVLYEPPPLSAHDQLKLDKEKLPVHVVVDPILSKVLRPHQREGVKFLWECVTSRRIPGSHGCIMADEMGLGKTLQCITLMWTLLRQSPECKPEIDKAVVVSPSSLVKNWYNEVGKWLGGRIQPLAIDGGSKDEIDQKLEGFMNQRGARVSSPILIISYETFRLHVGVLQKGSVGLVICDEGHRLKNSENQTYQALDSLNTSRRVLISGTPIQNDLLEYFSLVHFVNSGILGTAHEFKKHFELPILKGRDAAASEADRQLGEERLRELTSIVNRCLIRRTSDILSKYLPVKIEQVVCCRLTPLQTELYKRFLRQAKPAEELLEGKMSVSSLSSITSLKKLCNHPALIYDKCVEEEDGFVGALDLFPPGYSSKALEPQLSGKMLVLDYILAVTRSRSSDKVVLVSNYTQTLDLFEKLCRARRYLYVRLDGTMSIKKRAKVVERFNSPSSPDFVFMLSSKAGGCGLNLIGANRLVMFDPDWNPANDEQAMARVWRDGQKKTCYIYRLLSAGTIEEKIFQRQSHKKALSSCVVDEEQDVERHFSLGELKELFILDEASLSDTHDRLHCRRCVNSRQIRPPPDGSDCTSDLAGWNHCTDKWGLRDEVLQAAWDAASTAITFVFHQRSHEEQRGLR
INS-1E GSIS act – primary screen for activators of insulin secretion dependent on glucose, INS-1E cells, GLuc reporter luminescence; 370,000 tested, 0.61% active; AID 743287; activation, % at 16.6 µM; INS-1E GLuc reporter insulin secretion, 2-3 h;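 active means lowest replicate activation of at least 40%, so every replicate reaches that level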
rRNA inh HTS – selective bacterial rRNA inhibition in E. coli | E. coli WT GFP vs humanized-ribosome RFP mutants, fluorescence, 24 h; stronger effect = lower value; DMSO median 0, no signal -100 | GFP signal change (wild-type ribosome), % (test concentration not listed) | 350,000 tested, 1.6% active;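 active means significant combined selectivity score with lowered wild-type GFP, culture density cut under 30%, mutant RFP and density less affected; inactive means any of these conditions unmet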
MLL AF4-AF9 inh – MLL-AF4/AF9 protein interaction inhibition. AlphaScreen, biotin-AF4 peptide binding to FLAG-AF9. P42568. inhibition, % at 10 µM. AID 651704. 350,000 tested, 0.47% active;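 active means every replicate reaching a set inhibition limit, whatever the replicate mean, cut at about 25% in these data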
A number is an active result; i = inactive; nt = no result given.

SMILES | E-selectin induc | RAD52 inh | RAD54 branch | INS-1E GSIS act | rRNA inh HTS | MLL AF4-AF9 inh
Cn1c(=O)c2[nH]c(SCc3ccccn3)nc2n(C)c1=S | nt | i | nt | 181 | i | i
Cc1cccc(CS(=O)(=O)c2ncc(Cl)c(C(=O)Nc3c(C)cccc3C)n2)c1 | i | i | i | 80 | i | i
O=C(OCCc1ccccc1)c1cc(O)c(O)c(O)c1 | i | i | i | i | i | i
Cc1nn(-c2ccccc2)cc1/C=N/O | i | nt | i | nt | nt | nt
CO[C@H]1CN(C)C(=O)c2cc(NC(C)=O)ccc2OC[C@@H](C)N(CCC(F)(F)F)C[C@@H]1C | i | i | i | i | i | i
Nc1ccccc1C(=O)NNc1c2ccccc2nc2ccccc12 | i | i | i | i | -19.6 | nt
CN(C)C(=O)c1ccc(-c2ccc([C@@H]3[C@@H](CO)N4C(=O)CN(C(=O)C5CC5)C[C@@H]34)cc2)cc1 | i | i | nt | 67 | i | i
CC(C)NC(=O)N(C)C[C@@H]1OCCCC[C@@H](C)Oc2ccc(NC(=O)CCCN(C)C)cc2C(=O)N([C@@H](C)CO)C[C@H]1C | i | i | i | i | i | i
Cc1ccc(-c2ccc3c(c2)O[C@H](CN(C)C(=O)CN(C)C)[C@H](C)CN([C@@H](C)CO)S3(=O)=O)cc1 | i | i | i | i | i | i
COc1ccc(CCNC(=O)COC(=O)Cc2c[nH]c3ccccc23)cc1OC | i | i | i | 52 | i | i
C=CCn1c(O)c(C2=c3ccccc3=NC2=O)sc1=Nc1ccc(O)cc1 | i | i | i | i | -8.0 | i
N#Cc1cc2c(nc1SCC(O)CS(=O)(=O)Cc1ccccc1)CCCC2 (stereo unspecified) | nt | i | i | i | -35.3 | i
CCCCc1c(-c2ccccc2OC)ncn1Cc1ccc(C)cc1 | i | i | nt | 66.0 | i | i
C[C@@H]1CN([C@H](C)CO)C(=O)c2cc(NS(=O)(=O)c3ccc(F)cc3)ccc2O[C@@H](C)CCCCO[C@@H]1CN(C)S(C)(=O)=O | 44 | i | i | i | i | i
CCCN1C[C@@H](C)[C@H](OC)CN(C)C(=O)c2ccc(NC(=O)c3cccc(OC)c3)cc2OC[C@@H]1C | i | i | nt | i | i | i
COC(=O)c1ccc(NC(=S)NN2CCCCC2c2cccnc2)cc1 (stereo unspecified) | i | i | i | i | -27.1 | nt
O=C(/C=C/c1ccccc1)NC1CC2CCC1C2 (stereo unspecified) | nt | nt | nt | i | nt | nt
C[C@@H]1CN([C@H](C)CO)C(=O)c2cccc(NS(=O)(=O)c3ccccc3)c2O[C@@H]1CN(C)CC1CC1 | i | i | i | i | i | i
Cc1nnc(NC(=O)CSc2nnc(CCNC(=O)c3ccccc3F)n2C)s1 | nt | i | i | i | nt | 42
CCCNC(=O)N1CC[C@@H]2[C@@H](CO)N(C)c3ccc(-c4ccc(F)cc4)cc3[C@@H]21 | i | i | i | i | i | i
C[C@H]1CN([C@@H](C)CO)C(=O)c2cccc(NS(=O)(=O)c3cccs3)c2O[C@H]1CN(C)C(=O)Nc1ccc2c(c1)OCO2 | i | i | i | i | i | i
C[C@@H]1CN([C@H](C)CO)C(=O)c2cc(C3=CCCC3)cnc2O[C@@H]1CN(C)C(=O)C1CC1 | i | nt | nt | i | i | nt
COCC(=O)Nc1ccc2c(c1)C(=O)N(C)C[C@@H](OC)[C@H](C)CN(Cc1cncnc1)[C@@H](C)CO2 | i | i | i | i | i | i
O=C(NCC[C@H]1CC[C@H](NS(=O)(=O)Cc2ccccc2)[C@H](CO)O1)C1CCOCC1 | i | i | i | i | i | i
Cc1cc(NC(=O)CSc2nc(Cc3ccccc3)c(C)[nH]2)no1 | nt | i | i | i | i | i
SMILES | E-selectin induc | RAD52 inh | RAD54 branch | INS-1E GSIS act | rRNA inh HTS | MLL AF4-AF9 inh
CCOC(=O)c1ccc(S(=O)(=O)N2CCC(C(=O)Nc3nnc(C)o3)CC2)cc1 | i | i | i | 58.4 | i | i
Fc1ccc(-n2cc(CNCCc3cccnc3)c(-c3ccccc3Cl)n2)cc1 | i | i | nt | i | -39.5 | i
O=C(NCC[C@@H]1CC[C@@H](NS(=O)(=O)c2ccc(F)cc2)[C@H](CO)O1)c1ccccc1F | i | i | nt | i | i | i
C[C@H](CO)N1C[C@H](C)[C@@H](CN(C)C(=O)c2ccncc2)Oc2ncc(C#C[C@@H](C)O)cc2C1=O | i | i | i | i | i | i
CNC(=O)C[C@@H]1CC[C@@H]2[C@H](COc3ccc(NC(=O)c4ccccc4OC)cc3C(=O)N2C)O1 | i | i | i | i | i | i
COc1ccc2c3c([nH]c2c1)[C@@H](CO)N(Cc1ccc(Cl)cc1)CC31CN(Cc2ccccc2)C1 | nt | nt | nt | i | i | nt
COc1ccc(N2CCN(C(=O)C3Cc4ccccc4CN3C(=O)c3ccco3)CC2)cc1 (stereo unspecified) | i | i | i | nt | nt | i
Cc1noc(C)c1NC(=O)N(C)C[C@H]1Oc2ccc(N(C)C)cc2CC(=O)N([C@H](C)CO)C[C@@H]1C | i | i | i | i | i | i
C[C@@H]1CCCCO[C@H](CN(C)S(C)(=O)=O)[C@H](C)CN([C@@H](C)CO)C(=O)c2cc(N(C)C)ccc2O1 | i | i | i | i | i | i
Cc1ccc([C@@H]2CC=C(C(=O)O)CN2S(=O)(=O)c2ccccc2C)cc1 | i | i | i | nt | -25 | i
CCC(=O)N1CC2(CCN(Cc3ccc(Cl)cc3)CC2)c2c([nH]c3cc(OC)ccc23)[C@H]1CO | i | nt | nt | i | i | 32.2
COc1cc(/C=C2\SC(N3CCCCC3)=NC2=O)cc(OC)c1OC | nt | i | nt | i | -28 | i
O=C(C[C@@H]1C[C@H]2c3cc(NC(=O)Nc4ccccc4)ccc3O[C@H]2[C@@H](CO)O1)NCC1CC1 | i | i | i | i | i | i
CC(C)n1c(O)c(N=NC(=O)C2COc3ccccc3O2)c2ccccc21 (stereo unspecified) | nt | i | i | i | i | 38.5
O=C(O)/C=C/c1ccc(OCc2cccc(F)c2)cc1 | i | i | i | i | -22.2 | i
COC(=O)[C@@]1(C)[C@H]2C(=O)N(Cc3ccccc3)C(=O)[C@H]2[C@H]2CN=C(SCc3ccc(Cl)cc3)N21 | nt | i | i | i | -21 | i
C=CCn1c(SC2CCOC2=O)nc2sc(CC)cc2c1=O (stereo unspecified) | nt | nt | i | 58.6 | nt | nt
O=C1NC[C@H](CCCCN2C[C@H](Cc3ccc(O)cc3)N(CCc3ccccc3)C(=O)C2=O)N(CC2CCCCC2)C1=O | i | i | nt | i | -27 | i
COc1ccccc1CCn1cnc(-c2ccccc2F)c1CC(C)C | i | i | nt | 42 | i | i
O=C(COC(=O)c1ccccc1NC(=O)c1ccccc1)c1cccc([N+](=O)[O-])c1 | nt | nt | nt | 69 | nt | nt
COc1ccc(S(=O)(=O)N(C)C[C@@H]2Oc3ccc(NC(=O)CCCN(C)C)cc3C(=O)N([C@@H](C)CO)C[C@@H]2C)cc1 | 56.9 | i | i | i | i | i
CC1CCN(Cc2cc(=O)oc3ccc4ccccc4c23)CC1 | i | i | nt | i | -23 | i
O=C(Cc1ccc(Br)cc1)OCC(=O)c1ccc[nH]1 | i | i | i | i | -23 | i

Screening data as filed in PubChem.
